# CHRM5 PAM – human M5 muscarinic receptor positive allosteric modulators, primary screen, CHO-K1 cells, Fluo-8 calcium fluorescence. Muscarinic acetylcholine receptor M5 (Homo sapiens), P08912. CHO-K1 hM5, ACh EC20 PAM; 0% = ACh EC20, 100% = ACh EC100. activation, % at 3 µM. hit rate 0.3% among 360,000;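 active means activation above the run cutoff, the mean activation of all test compounds plus 3 SD, cut at about 18% in these data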
#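 system = human M5 receptor in CHO-K1 cells | compound = one concentration, 3 µM final (nominal) | schedule = Post-acetylcholine fluorescence recording 140 s | signal = Fluo-8 calcium dye fluorescence, kinetic read | benchmarks = low control EC20 acetylcholine (0%), high control EC100 acetylcholine (100%) | repeats = singlicate, one well per test compound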
# CHRM4 antagonist – human M4 muscarinic receptor antagonists, primary screen, CHO cells, Fluo-8 calcium fluorescence | Muscarinic acetylcholine receptor M4 (Homo sapiens), P08173 | CHO-hM4 cells, ACh EC80 | inhibition, % at 3 µM | hit rate 0.73% among 360,000;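 active means inhibition above its plate's cutoff, the mean inhibition of sample wells plus 3 SD, cut at about 27% in these data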;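 further: 0% = acetylcholine EC80 with DMSO and 100% = DMSO without agonist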
# Target sequence (P08173 whole entry, looked up): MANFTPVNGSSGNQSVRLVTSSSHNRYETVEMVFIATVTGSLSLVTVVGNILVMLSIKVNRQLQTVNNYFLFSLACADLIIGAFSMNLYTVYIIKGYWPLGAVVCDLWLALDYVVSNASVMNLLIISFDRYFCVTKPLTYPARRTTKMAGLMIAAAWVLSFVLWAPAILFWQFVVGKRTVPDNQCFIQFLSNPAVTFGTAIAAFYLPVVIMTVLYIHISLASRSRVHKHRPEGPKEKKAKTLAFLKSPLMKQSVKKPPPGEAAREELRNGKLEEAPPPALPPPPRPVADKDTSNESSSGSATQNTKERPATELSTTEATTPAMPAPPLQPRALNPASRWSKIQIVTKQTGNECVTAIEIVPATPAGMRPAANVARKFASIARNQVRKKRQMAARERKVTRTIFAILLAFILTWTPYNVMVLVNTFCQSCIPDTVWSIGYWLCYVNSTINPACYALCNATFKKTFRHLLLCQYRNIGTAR
# CHRM5 agonist – human M5 muscarinic receptor agonists, primary screen, CHO-K1 cells, Fluo-8 calcium fluorescence | Muscarinic acetylcholine receptor M5 (Homo sapiens), P08912 | CHO-K1 hM5 cells; 0% DMSO wells, 100% maximal acetylcholine response | activation, % at 3 µM | hit rate 0.19% among 360,000 | AID 624037, 2012;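 active means activation above the run's mean over test compounds plus 3 SD, cut at about 23% in these data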;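 further: signal is peak over basal fluorescence ratio across the kinetic read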
# CHRM4 agonist – human M4 muscarinic receptor agonists, primary screen, CHO-K1 cells, Fluo-8 calcium fluorescence; CHO-K1 hM4/Gqi5; vehicle 0%, full acetylcholine response 100%; activation, % at 3 µM; hit rate 0.14% among 360,000;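 active means activation above the run mean over all test wells plus 3 SD, cut at about 32% in these data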;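 further: peak over basal fluorescence ratio per well then scaled between controls; 0% = DMSO wells and 100% = acetylcholine at EC100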
# M5 antag – human M5 muscarinic receptor antagonists, primary screen, CHO cells, Fluo-8 calcium fluorescence | inhibition, % at 3 µM | Muscarinic acetylcholine receptor M5 (Homo sapiens), P08912 | hit rate 0.59% among 360,000 | CHO-hM5 cells, ACh EC80;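 active means inhibition above a per-plate cutoff, the mean of that plate's test compounds plus 3 SD, cut at about 27% in these data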;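 further: 0% = acetylcholine EC80 with DMSO and 100% = DMSO without agonist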
# CHRM4 PAM – human M4 muscarinic receptor positive allosteric modulators, primary screen, CHO-K1 cells, Fluo-8 calcium fluorescence; Muscarinic acetylcholine receptor M4 (Homo sapiens), P08173; CHO-K1 hM4/Gqi5, ACh EC20; 0% = ACh EC20, 100% = maximal ACh; activation, % at 3 µM; hit rate 0.4% among 360,000; AID 624126, 2012;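 active means activation above its plate's cutoff, the mean activation of sample wells plus 3 SD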
# * hit, by the source's call. This is a sample that favours compounds with a hit; in the whole collection about 1.9% have one here.
SMILES,CHRM5 PAM,CHRM4 antagonist,CHRM5 agonist,CHRM4 agonist,M5 antag,CHRM4 PAM
COc1ccc(OC)c(N2CC(O)(c3cccs3)[N+]3=C2SCCC3)c1 (stereo not drawn),10,3,-2,0,-1,1
CCCCn1c(N)c(N(CCC(C)C)C(=O)c2cc(Cl)nc3ccccc23)c(=O)[nH]c1=O,26*,-3,3,0,-13,9
COc1ccccc1OC(=O)CCN1c2ccccc2Sc2ccccc21,-8,-14,0,-1,9,-2
O=[N+]([O-])c1c(Nc2cccc(O)c2)cc(Cl)c2nonc12,2,60*,-5,-2,15,-2
Cc1ccc(SCC(=O)Nc2ccc(S(=O)(=O)Nc3ncccn3)cc2)cc1,-3,5,-6,1,13,-3
O=C(COC(=O)CCSc1ccc(Cl)cc1)NCc1ccco1,14,-3,-3,1,-2,7
COc1ccccc1NC1=CC(=O)CC(c2ccccc2)C1 (stereo not drawn),-2,9,-2,2,6,1
Cc1ccc2c(c1)cc1c(=O)n(CC(=O)NCCCc3ccccc3)nc(C)n12,-11,32*,3,19,4,-10
COc1ccc(NC(=O)NC2(C(=O)N3CCN(C)CC3)CCCCC2)cc1,1,5,2,0,3,0
CC(=O)Nc1ccc(NC(=O)CSc2ccc3nnc(CCNS(=O)(=O)c4ccc(C)cc4)n3n2)cc1,-1,-5,-3,1,7,4
O=C(Cc1ccc(F)cc1)N[C@@H]1c2ccccc2CC[C@@H]1OCc1ccccc1,-9,3,2,0,24,6
C#C[C@]1(O)CC[C@H]2[C@@H]3CCC4=C(CCC(=O)C4)[C@H]3CC[C@@]21C,-5,-8,4,11,-6,-5
CN(C)CC/C=C1\c2ccccc2Sc2ccc(Cl)cc21,-18,98*,2,9,100*,-20
COc1ccccc1C(=O)NCCC(=O)NCc1ccncc1,5,-3,-7,1,9,1
CCCOc1ccc(/C=C/C(=O)O)cc1OC,0,-15,1,1,7,19*
O=S1(=O)N[C@@H](Cc2ccccc2)COc2cc(Br)ccc21,5,4,-2,-2,-8,-6
Cc1ccc2[nH]c3c(c2c1)CN(C(C)C)CC3,4,-13,-6,0,-6,-2
CCOC(=O)C1=C(C)N(CC(C)C)C(=O)C1,1,-10,2,2,6,22*
CN1/C(=C\C=C2/SC(=S)NC2=O)C(C)(C)c2ccccc21,-28,44*,51*,65*,58*,-29
CCc1ccc(CN2CCC(Oc3ccc(C(=O)N4CCCC4)cc3)CC2)cc1,-9,36*,-9,1,15,-16
COc1cc(CC(=O)NCC(C)(C)N2CCOCC2)cc(OC)c1OC,-1,-8,-1,1,9,6
Cc1c2cnn(CC(=O)NCCCN3CCCCC3)c(=O)c2c(C)n1Cc1ccccc1,-1,9,-3,0,3,-6
O=C(NCCCN1CCCCC1)c1ccc(CS(=O)c2ccc(F)cc2)o1 (stereo not drawn),0,4,-5,0,-6,-5
Nc1ccc2c3c(cccc13)C(=O)N(c1ccccc1)C2=O,-20,31*,45*,70*,23,-28
CCn1c(COc2ccccc2)nnc1SCC(=O)C(C)(C)C,2,-3,1,4,-2,26*
SMILES,CHRM5 PAM,CHRM4 antagonist,CHRM5 agonist,CHRM4 agonist,M5 antag,CHRM4 PAM
O=C(O)CSc1cc(C(=O)c2ccccc2O)cn2c(=O)c3c4c(sc3nc12)CCCC4,7,9,-2,1,6,33*
CN(C)S(=O)(=O)c1cccc(NC(=O)c2ccccc2OCc2ccc(F)cc2)c1,-4,-27,2,11,5,-8
Cc1ccc(S(=O)(=O)N2CCC(c3nc4c(nnn4Cc4ccccc4)c(=O)[nH]3)CC2)cc1,-2,75*,-2,-1,5,-20
O=C(NNS(=O)(=O)c1ccc([N+](=O)[O-])cc1)C(=O)Nc1cccc(C(=O)O)c1,6,-9,-2,1,-7,19*
O=C1NN=C2CCCCCCC12 (stereo not drawn),-34,91*,-6,1,24,-12
CC1CN(C(=O)c2ccc(S(=O)(=O)Nc3cccc(C(F)(F)F)c3)cc2)CC(C)O1 (stereo not drawn),-4,-11,28*,12,3,-2
CCCc1ncc(C(O)(c2ccccc2)c2ccccc2)n1C,-20,62*,-11,2,59*,-18
Cc1cccc(OCc2nnc(SCC(=O)NC3CCCCC3)n2C)c1,1,-16,-1,2,1,3
O=C(CCCCCn1c(=S)[nH]c2cc3c(cc2c1=O)OCO3)N1CCN(C2CCCCC2)CC1,-15,12,-5,10,31*,-27
C/C(CC(=O)NCc1ccccc1)=N\NC(=O)c1cnccn1,5,7,-1,2,-10,31*
S=C1NC[C@H](Cc2ccccc2)N1CCCCC1CCCCC1,1,4,-2,1,11,1
CC(=O)c1c(C)[nH]c(C)c1C(C)=O,27*,-8,0,1,-18,32*
O=C(c1[nH]c(C(F)(F)F)nc1-c1ccccc1)N1CCN(c2ccccc2)CC1,3,-12,1,1,5,2
O=S(=O)(c1ccc(Cl)cc1)N1CCN(C2CCN(Cc3ccccc3)CC2)CC1,-44,15,-13,2,-6,-15
Cc1ccccc1C(=O)NC1CCN(Cc2nnnn2C(C)(C)C)CC1,6,3,2,0,-3,-1
CSC(=S)N/N=C/c1ccc(N(C)C)cc1,-1,-2,-1,0,10,0
